# Source: PubChem (several laboratories)
# LEDGF integ inh = blocks HIV-1 LEDGF/p75-dependent DNA integration | TR-FRET IN-LEDGF/p75 DNA integration, Eu/Cy5 | 370,000 compounds, 0.64% hits | inhibition, % at 3.7 µM;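 active = inhibition above the screen-wide mean plus 3 SD, cut at about 13% in these data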;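 note: signal is the Cy5 over europium emission ratio at 671 and 618 nm; 0% = plate median of compound wells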
# NSD2 inh = inhibitors of human histone methyltransferase NSD2. NSD2 peptide methylation, AlphaScreen, 120 min. inhibition, % at 12.5 µM. 310,000 compounds, 0.54% hits; in the data active = inhibition above about 50%
# CASP6 VEID inh = blocks human caspase-6 cleavage activity; P55212; purified caspase-6, Z-VEID-R110 cleavage fluorescence; inhibition, % at 12.5 µM; 350,000 compounds, 0.53% hits; AID 686996;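 active = mean inhibition across replicates at least about 35%, with every replicate also reaching that limit, limit read from the data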;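 note: 0% = median of neutral control wells and 100% = no fluorescence left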
# Target sequence (P55212 24-179 limits assumed): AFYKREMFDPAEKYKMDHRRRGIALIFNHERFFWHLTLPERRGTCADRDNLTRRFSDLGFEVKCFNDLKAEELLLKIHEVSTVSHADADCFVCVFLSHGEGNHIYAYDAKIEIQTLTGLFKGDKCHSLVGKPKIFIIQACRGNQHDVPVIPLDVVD
# Target sequence (P55212 194-293 limits assumed): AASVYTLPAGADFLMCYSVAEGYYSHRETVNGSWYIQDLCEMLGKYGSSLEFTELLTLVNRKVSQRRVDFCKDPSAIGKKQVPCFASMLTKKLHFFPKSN
# TDP2 inh = TDP2 (human) inhibition, absorbance primary screen; AID 720702; 370,000 compounds, 0.34% hits; inhibition, % at 12.8 µM; recombinant TDP2, T5PNP hydrolysis, p-nitrophenol absorbance 415 nm;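 active = inhibition above the mean of all tested compounds plus 3 SD, set per campaign, cut at about 25% in these data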;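 note: 0% = DMSO with enzyme and 100% = buffer with substrate but no TDP2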
#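 Test system: human TDP2 enzyme; Input: 120 nM TDP2 per well; Buffer or medium: Mg2+-containing Tris-HCl buffer, pH 7.5; Reagent: 5 mM T5PNP; Dosing: 12.8 µM single point, 1% DMSO; Incubation: reaction 2 h, 37 °C; Detection: p-Nitrophenol epi absorbance; Read-out: % inhibition relative to enzyme-containing and enzyme-free wells; Replicates: single well per compound.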
# UCH37 DUB inh = inhibitors of human deubiquitinating enzyme UCH37. inhibition, % (test concentration not listed). AID 588478. purified proteasome/UCH37, Ub-AMC cleavage fluorescence. 330,000 compounds, 0.33% hits. Q9Y5K5;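 active = mean inhibition over replicate wells above about 20%, limit read from the data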;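 note: 0% = compound-free wells with enzyme and 100% = wells lacking proteasome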
# Target sequence (Q9Y5K5 whole entry, looked up): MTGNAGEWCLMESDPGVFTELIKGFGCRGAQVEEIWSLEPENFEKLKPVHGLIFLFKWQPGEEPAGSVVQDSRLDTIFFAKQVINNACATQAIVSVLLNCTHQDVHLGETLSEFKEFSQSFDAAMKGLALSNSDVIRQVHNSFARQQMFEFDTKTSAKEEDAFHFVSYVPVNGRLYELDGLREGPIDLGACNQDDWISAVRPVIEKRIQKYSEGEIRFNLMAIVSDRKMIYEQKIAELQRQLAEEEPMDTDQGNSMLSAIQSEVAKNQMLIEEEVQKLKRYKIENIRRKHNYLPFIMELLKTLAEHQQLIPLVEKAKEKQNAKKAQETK
#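 Material: human UCH37 enzyme supplied as purified proteasome complex / Amount: 0.15 nM proteasome as dispensed / Buffer or medium: pH 7.4 Tris-HCl (50 mM) with ovalbumin, ATP-MgCl2, DTT / Times: preincubation 30 min, reaction 25 min, room temperature / Technique: AMC fluorescence from Ub-AMC cleavage, excitation 355 nm, emission 460 nm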
# Numbers without * were called inactive; . = no result given. Hits are enriched below; roughly 1.3% of the tested compounds scored in any of these assays.
SMILES,LEDGF integ inh,NSD2 inh,CASP6 VEID inh,TDP2 inh,UCH37 DUB inh
COc1ccc2c(c1)CCC2=NOC(=O)c1cccc(C)c1,.,.,.,.,1
CC1C(=O)N(Cc2ccccc2F)c2ccccc2N1C(=O)c1c(F)cccc1F (configuration not stated),6,-2,2,-14,4
CCOC(=O)/C(=C/c1ccc(OC(=O)c2ccccc2)cc1)C(C)=O,-3,3,.,-1,4
COc1ccccc1/C=C1\SC(=S)N(CCC(=O)Nc2ccc(C(=O)O)c(O)c2)C1=O,4,30,41*,-7,9
COc1ccc(-c2nnc(SCC(=O)c3ccc[nH]3)o2)cc1,3,-1,.,-1,2
Cc1ccc(C)c(S(=O)(=O)Nc2ccc3oc(C)c(C(=O)O)c3c2)c1,9,49,69*,3,1
COC(=O)c1ccc(OC(=O)/C=C/c2ccco2)cc1,2,5,36*,2,2
CC(=O)Nc1cc(Cl)c(N=Cc2ccc(O)cc2O)cc1Cl,24*,.,0,-3,2
COCCCN=C1NN=C(c2cc(C)n(Cc3ccccc3Cl)c2C)CS1,1,53*,-6,2,8
O=C(Cc1csc(Nc2nc(=S)[nH]c3ccccc23)n1)NCc1ccccc1Cl,2,-3,.,-10,5
CC(=NNC(=O)c1nnn(-c2nonc2N)c1-c1ccccc1)c1cccnc1,.,.,.,.,-2
Cc1ccc(-n2nc(-c3ccco3)cc2C(=O)O)cc1,9,11,55*,1,-1
CCc1cc(Cn2nc(C(=O)O)cc2-c2ccccc2)on1,-1,.,1,9,22*
CSCCC(NC(=O)c1ccccc1)C(=O)NN=C(C)c1ccccc1 (configuration not stated),.,.,.,.,2
Cc1cc(C=O)c(C)n1-c1ccc(N2CCCCC2)c([N+](=O)[O-])c1,-1,65*,.,-2,-2
O=C(Cn1cncn1)NCCC(c1ccccc1)c1ccccc1,-5,.,-2,9,3
COc1ccc(-c2csc(/C(C#N)=C\c3ccc(O)c([N+](=O)[O-])c3)n2)cc1OC,2,16,-5,24,21*
O=C(C1=C[C@@H](c2ccc(Br)cc2)C[C@@H](OCCCCO)O1)N1CCN(Cc2ccc3c(c2)OCO3)CC1,-1,.,-3,5,30*
O=C(O)CCN1C(=O)/C(=C\c2ccc(-c3nc4ccccc4s3)o2)SC1=S,.,.,.,.,92*
CC(=O)N1CCN(c2ccc(NC(=O)c3ccco3)cc2)CC1,-1,-3,4,-8,8
CCCc1cc(=O)oc2cc(C)c(CN3CCCC3)c(O)c12,13*,6,.,4,-11
O=C1C(SCCO)=C(SCCO)C(=O)c2ccccc21,29*,.,6,78*,.
CCOC(=O)COc1ccc(Br)cc1/C=C\c1[nH]c(=O)[nH]c(=O)c1[N+](=O)[O-],-4,31,56*,-58,18
CC1(OC(=O)CCc2ccccc2)C(=O)C=C2C=C(c3ccc(C#N)cc3)N(Cc3ccccc3)C=C2C1=O (configuration not stated),0,.,7,-6,2
Cc1cccc(C=NNC(=O)c2cccc(Cl)c2)n1,.,.,.,.,2
SMILES,LEDGF integ inh,NSD2 inh,CASP6 VEID inh,TDP2 inh,UCH37 DUB inh
COC(=O)c1ccc(C=Nn2c(C)nc3ccccc3c2=O)cc1,.,.,.,.,3
O=C1/C(=C/c2cccs2)CCC/C1=C\c1cccs1,20*,7,0,5,.
Nc1nonc1-n1nnc(C(=O)NN=Cc2ccc(F)cc2)c1-c1cccs1,.,.,.,.,-2
COc1ccc(S(=O)(=O)Cc2ccc(C(=O)O)o2)cc1,-5,-2,-1,-2,2
O=C(O)COc1ccccc1C=NNc1ccc(S(=O)(=O)N2CCOCC2)cc1[N+](=O)[O-],.,.,.,.,23*
Cc1nn(-c2ccccc2)c(Cl)c1C1C(C#N)=C(N)Oc2n[nH]c(C)c21 (configuration not stated),0,5,.,12,3
COc1ccc(C=NNS(=O)(=O)c2ccc(NC(C)=O)cc2)cc1,.,.,.,.,2
CCOC(=O)c1c(CN(C)C)n(C)c2c(O)c(N=NC(N)=O)c3ccc(Br)cc3c12,-1,50,17,14,52*
O=C(O)CCN1C(=O)/C(=C\c2cccc(Oc3ccccc3)c2)SC1=S,-1,18,.,9,21*
Clc1cc(Br)ccc1OCCOCCN1CCOCC1,-7,-9,.,-6,29*
O=[N+]([O-])c1ccc(O)c(C=Nn2cnnc2)c1,.,.,.,.,17
Cc1ccc(C=NNC(=O)Cc2cccn2C)s1,.,.,.,.,4
CCOC(=O)C(=NNc1cccc(C(F)(F)F)c1)N(CCOC)CCOC,.,.,.,.,6
CN1C(=O)c2cc(NC(=O)Cc3cccs3)ccc2OC[C@@H]2O[C@@H](CC(=O)NCCc3ccncc3)CC[C@@H]21,.,.,69*,.,.
CC(C)(C)C(=O)COC(=O)C1CC(=O)N(c2ccccc2)C1 (configuration not stated),-3,-2,2,17,4
COC(=O)c1nn(-c2ccccc2)c(Cl)c1C=NOCc1ccc(C)cc1,.,.,.,.,2
CC[n+]1c(/C=C/N(C)c2ccccc2)oc2ccccc21,-2,3,3,5,21*
CC(=O)Nc1ccc(S(=O)(=O)NCCNS(=O)(=O)c2ccc(NC(C)=O)cc2)cc1,-3,-7,2,9,3
c1ccc(Nc2cccc3c(Nc4ccccc4)cccc23)cc1,2,19,2,4,-229
O=C(O)C1Sc2[nH]c(=O)sc2C2c3ccc(O)cc3OC(=O)C12 (configuration not stated),2,1,58*,6,.
O=C(Nc1ccc(F)cc1)C1CCN(C(=O)c2ccc(F)cc2)CC1,1,3,-2,3,-3
CSCCC(NC(=O)OCc1ccccc1)C(=O)NC(Cc1c[nH]c2ccccc12)C(=O)O (configuration not stated),-1,0,-3,-2,.
COc1ccccc1NS(=O)(=O)c1cc(C(=O)NC2CCN(Cc3ccccc3)CC2)ccc1C,0,1,55*,-4,.
O=C1CCCC(O)=C1N=Nc1ccc2c(c1)OCO2,0,1,9,-14,20*
CN(C)S(=O)(=O)c1ccc(C(=O)NCC(=O)NN=Cc2ccccc2)cc1,.,.,.,.,2
CCC1C(=O)N=C(SCC(=O)Nc2nc3ccccc3s2)NC1=O (configuration not stated),-5,3,40*,-9,9
CN(C)CCCN(C(=O)c1ccc(Br)s1)c1nc2cc3c(cc2s1)OCCO3,4,2,-9,-3,2
COc1ccc(OC)c(NC(=O)CSc2sc3c(O)cc(=O)[nH]c3c2C#N)c1,0,.,43*,-1,9
Brc1cc(C=Nn2cnnc2)oc1Br,.,.,.,.,8
